In ChEMBL document CHEMBL4765424 (Eur J Med Chem, 2020):

Legend:
[1] = Inhibition of SARS CoV2 C-terminal His6-tagged 3CL protease expressed in Escherichia coli BL21 DE3 using Thr-Ser-Ala-Val-Leu-Gln-pNA as substrate preincubated for 30 mins followed by substrate addition and measured for 20 mins by colorimetric method; design: species or system Severe acute respiratory syndrome coronavirus 2
[2] = tested on: Severe acute respiratory syndrome coronavirus 2; assay: Inhibition of SARS CoV2 C-terminal His6-tagged 3CL protease expressed in Escherichia coli BL21 DE3 at 50 uM using Thr-Ser-Ala-Val-Leu-Gln-pNA as substrate preincubated for 30 mins followed by substrate addition and measured for 20 mins by colorimetric method relative to control; details: time 50.0 min
In short: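 Recombinant SARS-CoV-2 3CLpro comes from a synthetic full-length gene expressed in E. coli and purified. The enzyme was preincubated with compound for 30 min at room temperature in 40 mM PBS, 100 mM NaCl, 1 mM EDTA, 0.1% Triton, pH 7.3. TSAVLQ-pNA was then added to 200 μM final. A390 was read every 30 s for 20 min. Line 1 is percent inhibition at 50 μM. IC50s were fitted with a Hill1 function.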

SMILES	IC50 [1]	inhibition [2]
NC(=O)c1ccc2c(c1)C(=O)C(=O)N2Cc1ccc2cc(-c3ccccc3)ccc2c1	24.9 µM	–
NC(=O)Cc1ccc2c(c1)C(=O)C(=O)N2Cc1ccc2ccccc2c1	39.2 µM	–
NC(=O)c1ccc2c(c1)C(=O)C(=O)N2Cc1ccc2cc(Br)ccc2c1	0.047 µM	–
O=C(O)c1ccc2c(c1)C(=O)C(=O)N2Cc1ccccc1	–	< 25%
NC(=O)c1ccc2c(c1)C(=O)C(=O)N2Cc1cc2ccccc2s1	0.053 µM	–
CCCCN1C(=O)C(=O)c2cc(I)ccc21	41.8 µM	–
CCCCN1C(=O)C(=O)c2cc(C(=O)ON3C(=O)CCC3=O)ccc21	–	47%
CN1C(=O)C(=O)c2cc(C(=O)ON3C(=O)CCC3=O)ccc21	–	45%
CCCN1C(=O)C(=O)c2cc(C(N)=O)ccc21	10.2 µM	–
O=C1C(=O)N(CN2CCOCC2)c2ccc(Cl)cc21	–	< 25%
O=C(O)c1ccc2c(c1)C(=O)C(=O)N2Cc1ccc2ccccc2c1	–	32%
O=C1C(=O)N(CO)c2ccccc21	–	< 25%
CCCCN1C(=O)C(=O)c2cc(C(=O)O)ccc21	–	< 25%
CN1C(=O)C(=O)c2cc(I)ccc21	–	25%
CCCN1C(=O)C(=O)c2cc(C(=O)OC)ccc21	–	53%
CCCCN1C(=O)C(=O)c2cc(C(=O)OC)ccc21	–	42%
COC(=O)c1ccc2c(c1)C(=O)C(=O)N2CN1CCOCC1	–	32%
CN1C(=O)C(=O)c2cc(C(=O)O)ccc21	–	< 25%
COC(=O)c1ccc2c(c1)C(=O)C(=O)N2Cc1ccccc1	–	45%
NC(=O)c1ccc2c(c1)C(=O)C(=O)N2Cc1ccc2ccccc2c1	0.045 µM	–
O=C1C(=O)N(CN2CCCCC2)c2ccc(F)cc21	–	< 25%
O=C(ON1C(=O)CCC1=O)c1ccc2c(c1)C(=O)C(=O)N2Cc1ccccc1	15.5 µM	–
O=C1C(=O)N(CN2CCOCC2)c2ccc([N+](=O)[O-])cc21	–	< 25%
CCCN1C(=O)C(=O)c2cc(C(=O)O)ccc21	–	< 25%
O=C1C(=O)N(CN2CCOCC2)c2ccc(F)cc21	–	< 25%
CCCN1C(=O)C(=O)c2cc(I)ccc21	–	51%
COC(=O)c1ccc2c(c1)C(=O)C(=O)N2C	–	53%
O=C1C(=O)N(CN2CCOCC2)c2ccccc21	–	< 25%
CCCCN1C(=O)C(=O)c2cc(C(N)=O)ccc21	17.8 µM	–
